# This is a sample that favours compounds with a hit; in the whole collection about 3.5% have one here.
# MrgX1 antag: human MrgX1 receptor antagonism, primary screen. Q96LB2. MRGX1-HEK293 calcium flux, Fluo-4, BAM8-22 antagonism; hits give low values. B-score at 10 µM. actives 1.3% (n = 310,000);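 active = calcium-response B-score plate-corrected more than 3 library SD below zero, starting fluorescence within 5 deviations, no agonist response on first addition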;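 also: peak minus trough fluorescence over baseline after final BAM8-22 challenge near maximal dose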
# Target sequence (Q96LB2 whole entry, looked up): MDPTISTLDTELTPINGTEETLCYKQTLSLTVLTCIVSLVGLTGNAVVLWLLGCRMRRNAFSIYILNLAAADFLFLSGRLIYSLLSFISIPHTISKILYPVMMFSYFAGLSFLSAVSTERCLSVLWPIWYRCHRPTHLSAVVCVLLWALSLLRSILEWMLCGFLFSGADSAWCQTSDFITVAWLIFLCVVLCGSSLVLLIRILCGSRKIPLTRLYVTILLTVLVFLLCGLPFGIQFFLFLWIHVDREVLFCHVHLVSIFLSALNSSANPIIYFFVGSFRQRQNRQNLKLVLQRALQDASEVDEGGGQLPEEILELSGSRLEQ
# MrgX1 agonist: agonists of human MrgX1 receptor | Q96LB2 | MrgX1-HEK293 cells, Fluo-4 calcium fluorescence, agonist mode; hits give high values | B-score at 10 µM | actives 0.44% (n = 310,000) | AID 588627;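 active = calcium response B-score plate-corrected fluorescence ratio at least 3 library SD, with starting fluorescence B-score inside 5 SD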
#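 Material: MrgX1-expressing HEK293 cells; input: 15,000 cells per well; doses: test compound given as first of three sequential additions; schedule: overnight plating before 1 h dye loading; technique: Fluo-4 NW calcium-flux fluorescence, kinetic read; evaluation: baseline-normalised fluorescence change ratio, B-scored; control set: plate-wise positive and negative controls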
# RGS4 inh: inhibitors of human RGS4; P49798; HEK293 M3R/RGS4 inducible, Fluo-4 calcium flux; hits give high values; triggered by carbachol at its EC20; actives 0.45% (n = 310,000); AID 463165; B-score at 10 µM;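 active = B-score, a plate-corrected calcium signal, over three deviations above library mean, with baseline fluorescence within five deviations of library mean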;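 also: RGS4 expression induced by doxycycline in cells with stable M3 receptor; B-score is computed from the integrated fluorescence ratio over baseline after carbachol; higher B-score means a larger calcium signal and so more RGS4 inhibition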
# Target sequence (P49798 whole entry, looked up): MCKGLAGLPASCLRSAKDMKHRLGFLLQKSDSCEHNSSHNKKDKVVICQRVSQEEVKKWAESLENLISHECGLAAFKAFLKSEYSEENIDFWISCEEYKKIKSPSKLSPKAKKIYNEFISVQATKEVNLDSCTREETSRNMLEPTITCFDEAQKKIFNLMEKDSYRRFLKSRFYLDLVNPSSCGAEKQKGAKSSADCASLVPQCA
# RGS4 pot: potentiators or activators of RGS4. AID 463111. HEK293 M3R/inducible RGS4, carbachol calcium flux Fluo4; hits give low values. B-score at 10 µM. actives 0.92% (n = 310,000);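 active = B-score of the integrated calcium signal more than 4 SD below the library mean, with starting fluorescence not abnormally high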;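 also: negative B-score means reduced calcium response which marks RGS4 activation or potentiation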
#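 Reagent: ECmax carbachol challenge; Test system: M3R-expressing HEK293 line, RGS4 induced by doxycycline; Schedule: overnight RGS4 induction, 30 min dye load 37 °C, 20 min compound RT; Detection: calcium dye Fluo4 fluorescence; Read-out: Agonist-evoked peak-minus-minimum fluorescence over baseline, integrated ratio, B score.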
# MrgX1 allo act: allosterically activates human MrgX1 receptor signaling; Q96LB2; MrgX1-HEK293, Fluo-4 calcium flux, FDSS; hits give high values; B-score at 10 µM; actives 0.63% (n = 310,000); AID 588675;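 active = plate-corrected calcium response at least 3 library SD above typical, normal starting fluorescence, not activating the receptor alone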;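 also: compound read alongside a low EC10 to EC30 dose of BAM8-22 agonist; peak minus trough fluorescence over baseline measured at the second addition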
# RGS4 act valid: RGS4 activation, validation assay; shares compounds with RGS4 pot; HEK293 M3R/RGS4 inducible, carbachol calcium flux Fluo4; inhibition, % at 10 µM; actives 89% (n = 1,100); AID 602282;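 active = inhibition above 3 SD of the buffer control wells, cut at about 41% in these data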;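 also: signal is the integrated peak-minus-minimum Fluo4 fluorescence over baseline ratio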
# RGS4 act ctr: counter-screen for RGS4 activators: effect in non-induced cells | shares compounds with RGS4 pot | HEK293 M3R non-induced RGS4, Fluo4 calcium flux; after carbachol challenge at its EC90 | inhibition, % at 10 µM | actives 82% (n = 1,100);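 active = inhibition exceeding 3 SD of buffer-only control wells, cut at about 26% in these data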;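 also: percent drop in integrated peak-minus-baseline over baseline Fluo4 ratio after carbachol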
# Starred values were filed as active, the others as inactive; i = inactive; / = not tested or not shown.
SMILES,MrgX1 antag,MrgX1 agonist,RGS4 inh,RGS4 pot,MrgX1 allo act,RGS4 act valid,RGS4 act ctr
Cc1ccc(-c2csc(=Nc3cccnc3)n2CCCn2ccnc2)cc1C,i,i,i,-8.8*,i,92*,93*
CCCCn1c2ccc(F)cc2c2nnc(SCCN3CCCCC3)nc21,/,/,i,-7.8*,/,84*,35*
O=C(Nc1ccccc1N1CCN(C(=O)c2ccccc2)CC1)c1ccc(Br)o1,i,i,i,-7.8*,i,48*,0
COC(=O)c1ccccc1NC(=O)C1CCN(C(=O)Cc2ccccc2)CC1,i,i,i,i,i,/,/
O=S(=O)(Nc1ccccc1)c1ccc(-c2csnn2)cc1,i,i,i,-8.4*,i,63*,84*
COc1c(C(=O)Nc2ccc(Cc3ccncc3)cc2)ccc2ccccc12,i,i,i,-13*,i,92*,86*
Cc1nc2cc3sc(C)nc3cc2s1,i,i,i,i,i,/,/
COc1ccc(N2CCN(c3ncnc4scc(-c5ccccc5)c34)CC2)cc1,i,i,i,-7.9*,i,54*,0
S=C1N(c2ccccc2)C(c2ccc(Br)cc2)N2CCCN12 (configuration not stated),i,i,i,-11*,i,94*,90*
OC(CNCc1ccc(Cl)cc1)(c1ccccc1)c1ccc(F)cc1 (configuration not stated),i,i,i,-9.4*,i,94*,86*
OCCN1CCN(C2Cc3cc(Cl)ccc3Sc3ccc(Cl)cc32)CC1 (configuration not stated) (tested in a mixture with another compound),i,i,i,i,i,/,/
O=C(Cc1ccc(Cl)c(Cl)c1)NC1CCCCCC1,i,i,i,i,i,/,/
CN1CCN(C2Cc3cc(Cl)ccc3Sc3cc(F)ccc32)CC1 (configuration not stated),i,i,i,-8*,i,93*,95*
CC(=O)OCP(C)(=O)COC(C)=O,i,i,i,i,i,/,/
CC(=O)c1ccc(N2CCN(CC(O)COC(c3ccccc3)c3ccccc3)CC2)cc1 (configuration not stated),i,i,i,-7.7*,i,62*,84*
COc1cccc2c(=O)c(C(=O)O)c[nH]c12,i,i,i,i,i,/,/
COc1ccc(-c2nnc(SCC(=O)N(C)C3CCS(=O)(=O)C3)n2N)cc1OC (configuration not stated),i,i,i,i,i,/,/
CN(Cc1ccc(F)cc1)C(=O)c1cc(COc2ccc(F)cc2F)on1,i,i,i,i,i,/,/
Cc1ccc(Sc2c(C#N)c(-c3ccccc3)nn2C)cc1,i,i,i,-8*,i,74*,36*
O=C(O)c1ccc2nc3c(nc2c1)-c1ccccc1C3=O,i,i,i,-11*,i,0,0
CCCC(O)(CCN1CCCCC1)c1ccc(OCC)cc1 (configuration not stated),i,i,i,i,i,/,/
C=CCSc1nnc2c(n1)OC(c1ccco1)Nc1ccccc1-2 (configuration not stated),i,i,i,i,i,/,/
CSc1nc2ccccc2n1Cc1c(Cl)cccc1Cl,i,i,i,-8.4*,i,95*,86*
CC(C)(C)c1csc(NC(=O)c2cccs2)n1,i,i,i,-8.2*,i,0,0
COc1ccc(S(=O)(=O)CCC(=O)N2CCN(c3ccc(C(C)=O)cc3)CC2)cc1,i,i,i,i,i,/,/
SMILES,MrgX1 antag,MrgX1 agonist,RGS4 inh,RGS4 pot,MrgX1 allo act,RGS4 act valid,RGS4 act ctr
Cc1cccc(C)c1C(=NCCCN(C)C)c1ccccc1,i,i,i,-9.4*,i,92*,80*
Cc1ccnc(Nc2nc(-c3ccc(F)cc3)cs2)c1,i,i,i,-8.8*,i,92*,74*
COC(=O)c1sc(S(=O)(=O)N2CCC(C(N)=O)CC2)c(C(=O)OC)c1C,i,i,i,i,i,/,/
CC(C)NS(=O)(=O)c1ccc(CCC(=O)N2CCc3ccccc3C2)cc1,i,i,i,-7.5*,i,0,0
CCOC(=O)C1C(=O)C=C(c2ccc(C)cc2)CC1c1ccccc1 (configuration not stated),i,i,i,i,i,/,/
Cc1nc2c(o1)CCc1ccccc1C2N1CCN(C)CC1 (configuration not stated),i,i,i,-11*,i,95*,91*
CN(Cc1ccccc1)S(=O)(=O)c1ccc(NS(=O)(=O)Cc2ccccc2)cc1,i,i,i,-8.8*,i,85*,57*
CCn1ncc(C(=O)Nc2ccc(F)cc2)c1C,i,i,i,i,i,/,/
CCOC(=O)c1c2c3c(cccc3n(C)c1=O)C(=O)c1ccccc1-2,i,i,i,i,i,/,/
O=C(NNC(=S)Nc1cccc(C(F)(F)F)c1)c1cccc(Cl)c1,i,i,i,i,i,/,/
O=C(CN1C(=O)c2ccccc2S1(=O)=O)c1ccc(F)cc1,i,i,i,i,i,/,/
CC(C)OCCCNC(=O)C1CC(=O)N(CCc2ccc(F)cc2)C1 (configuration not stated),i,i,i,i,i,/,/
CS(=O)(=O)N1N=C(c2ccccc2)CC1c1ccc2nccnc2c1 (configuration not stated),i,i,i,i,i,/,/
CCOc1ccc(NC(=O)COC(=O)COc2cccc3c2OC(C)(C)C3)cc1,i,i,i,i,i,/,/
COc1ccc2c(C)c(CCC(=O)NCCCN3CCCC3=O)c(=O)oc2c1C,i,i,i,-8.9*,i,0,0
O=C(NCCc1ccccc1)C(c1cccs1)N(C(=O)CCl)c1ccc(Cl)cc1 (configuration not stated),i,i,i,-8.1*,i,50*,0

# Compound activity (PubChem BioAssay)
